# Hit rate of the full screen: of about 330,000 compounds, about 1,000 (0.3%) were called active. This excerpt belongs to a sample that is enriched for actives. Values without a mark were called inactive.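 How the source made its calls: active means activity change at or below -40% at 20 µM; inactive means the rest.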
# Biological target: Apoptotic protease-activating factor 1 (Homo sapiens) (UniProt O14727)
# Experiment: enhancers of Apaf-1-driven caspase-3 activation – biochemical, DEVD-Rh110 fluorescence, uHTS, primary screen (AID 489031)
# Details: Apaf-1 apoptosome caspase-3 activation, at 20 µM, stronger effect = lower value
# Summary of the method: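 Material: reconstituted apoptosome of Apaf-1, cytochrome c, caspase-9, procaspase-3; times: 30 min preincubation, 50 min reaction, room temperature; measured by: fluorescence, 540 nm emission, 480 nm excitation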
# Sequence of Apoptotic protease-activating factor 1 (Homo sapiens) (O14727 whole entry, looked up): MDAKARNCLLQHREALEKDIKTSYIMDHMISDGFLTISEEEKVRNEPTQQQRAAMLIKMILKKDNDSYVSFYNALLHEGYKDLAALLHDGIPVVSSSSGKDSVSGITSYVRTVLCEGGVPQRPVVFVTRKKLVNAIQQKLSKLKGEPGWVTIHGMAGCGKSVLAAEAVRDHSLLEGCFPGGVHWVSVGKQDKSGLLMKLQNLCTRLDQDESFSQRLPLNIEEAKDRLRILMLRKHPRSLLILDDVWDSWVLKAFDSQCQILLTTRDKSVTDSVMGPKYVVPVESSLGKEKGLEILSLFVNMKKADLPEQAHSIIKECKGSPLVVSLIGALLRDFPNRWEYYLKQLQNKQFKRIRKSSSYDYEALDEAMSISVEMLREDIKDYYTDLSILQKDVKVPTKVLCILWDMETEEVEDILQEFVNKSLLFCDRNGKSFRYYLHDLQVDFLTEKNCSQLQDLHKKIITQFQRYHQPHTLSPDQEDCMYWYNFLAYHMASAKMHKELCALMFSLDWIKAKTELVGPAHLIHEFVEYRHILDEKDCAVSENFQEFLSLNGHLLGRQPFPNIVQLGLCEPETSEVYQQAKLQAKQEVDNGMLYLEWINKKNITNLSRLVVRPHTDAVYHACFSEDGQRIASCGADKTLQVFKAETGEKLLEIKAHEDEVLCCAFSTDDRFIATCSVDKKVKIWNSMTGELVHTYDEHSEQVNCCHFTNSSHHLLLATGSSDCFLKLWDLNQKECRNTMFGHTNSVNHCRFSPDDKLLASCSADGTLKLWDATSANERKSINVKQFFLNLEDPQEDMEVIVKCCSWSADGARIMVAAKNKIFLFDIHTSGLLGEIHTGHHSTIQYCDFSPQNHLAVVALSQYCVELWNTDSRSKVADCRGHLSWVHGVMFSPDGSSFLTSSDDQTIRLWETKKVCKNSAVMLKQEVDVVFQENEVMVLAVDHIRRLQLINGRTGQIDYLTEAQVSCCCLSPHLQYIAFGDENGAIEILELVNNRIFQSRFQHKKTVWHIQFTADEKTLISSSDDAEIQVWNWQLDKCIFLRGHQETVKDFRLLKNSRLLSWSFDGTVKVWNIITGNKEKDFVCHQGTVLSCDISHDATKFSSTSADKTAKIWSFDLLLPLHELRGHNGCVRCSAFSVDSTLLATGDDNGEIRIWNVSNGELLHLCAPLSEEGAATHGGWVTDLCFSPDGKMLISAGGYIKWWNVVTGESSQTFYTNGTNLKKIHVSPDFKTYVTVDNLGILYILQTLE
row,Structure (SMILES),"activity change, negative = activation"
1,Nc1ccc2nn(-c3ccc(Cl)cc3)nc2c1,83.8%
2,c1ccc(CSc2nnc(-c3ccco3)c(-c3ccco3)n2)cc1,49.6%
3,O=C1Nc2ccc([N+](=O)[O-])cc2C1=Nc1cccc(CO)c1,41.2%
4,CCOC(=O)c1ccc(Nc2cc3ccccc3c(=O)[nH]2)cc1,92.5%
5,Cc1ccc(-c2ccc(/C=N/NC(=O)CN3CCOCC3)o2)cc1[N+](=O)[O-],73.9%
6,Cc1[nH]n(-c2ccccc2)c(=O)c1/C=N/NC(=O)c1ccoc1C,61.5%
7,Cc1ccc(S(=O)(=O)N2CCOCC2)cc1C(=O)NC(=S)N(Cc1ccccc1)C(C)C,-57.7% (active)
8,CC[N+](C)(CC)CCC[n+]1c(-c2ccccc2)c2cc(N)ccc2c2ccc(N)cc21,98.2%
9,O=[N+]([O-])c1ccc2nc(-c3ccccn3)[nH]c2c1,-143% (active)
10,CCOCCc1c(O)nc(SCC(=O)NCc2ccco2)[nH]c1=O,-133% (active)
11,CC(C)n1cnc2c(NCc3ccccc3)cc(N[C@@H](CO)Cc3ccccc3)cc21,94.5%
12,C(=N/Nc1cc(N2CCOCC2)nc(N2CCOCC2)n1)/c1ccccc1,76.5%
13,Cc1cc(N2CCCC2)ccc1NC(=O)COc1ccc(Cl)cc1,62.2%
14,C=CC1=C(C(=O)O)N2C(=O)[C@@H](NC(=O)/C(=N/OCC(=O)O)c3csc(N)n3)[C@H]2SC1,-112% (active)
15,CCOC(=O)C1CCN(C(=O)c2cccc(S(=O)(=O)N(CC)c3ccccc3)c2)CC1,45.2%
16,CC(C)Cn1c(N)c(C(=O)NCc2cccs2)c2nc3ccccc3nc21,63.4%
17,C#CCOCCOCCOCCNc1nc(N2CCN(C(=O)C([C@@H](C)O)n3cc([C@@H](N)CCCCN)nn3)CC2)nc(N2CCN(C(=O)[C@H](CCCCN)n3cc(CN)nn3)CC2)n1 (some centres not stated),42.2%
18,COc1ccc(-c2nc3cc(C)ccn3c2NC2CCCCC2)cc1SC1CCCCC1,48.4%
19,COc1ccc2sc(-c3ccccc3OC)c(-c3ccc(OCCN4CCCC4)cc3)c2c1,73.4%
20,O=C(Nc1ccccc1F)c1ccccc1-c1ccccc1,-42.2% (active)
21,COc1ccc(N(CCC(=O)NCCc2ccccc2)S(=O)(=O)c2ccc(C)cc2C)cc1,54.9%
22,NC(N)=NCCCc1cn(CC(=O)N2CCNCC2)nn1,40.2%
23,CCCCCCCCCCOC(=O)Cn1c(COc2ccc(C)cc2)[n+](C)c2ccccc21,77.7%
24,Cc1ccc2nc(N3CCN(C(=O)c4ccco4)CC3)sc2c1,41.9%
25,CC1COc2ccccc2N1C(=O)c1cccnc1Cl (configuration not stated),-62.8% (active)

row,Structure (SMILES),"activity change, negative = activation"
1,COc1ccccc1C1C(C#N)=C(N)Oc2c1c(-c1ccccc1)nn2-c1ccccc1 (configuration not stated),42.2%
2,CCN1C(=O)c2cccc3c(N)ccc1c23,97.1%
3,CC1=NN(c2ccc(Cl)c(C(=O)O)c2)C(=O)/C1=C/c1ccc(-c2ccccc2[N+](=O)[O-])o1,42.9%
4,CC(C)N1CCC(NC(=O)Nc2ccccc2)CC1,-331% (active)
5,CN1CCN(CCCNC(=O)c2ccc(/C=C3\Oc4ccccc4N(Cc4ccc(Cl)cc4)C3=O)cc2)CC1,56.6%
6,CCCC[C@@H]1CN=C(N)N1CCc1cc(C(F)(F)F)cc(C(F)(F)F)c1,52.3%
7,O=C(O)c1cc(Cl)c(Cl)cc1C(=O)Nc1cccc2ncccc12,80.4%
8,COc1ccc(C(CNC(=O)c2ccc(S(=O)(=O)Nc3ccccc3F)cc2)N(C)C)cc1 (configuration not stated),56.5%
9,CN(C)CCCN(C(=O)c1ccc(S(=O)(=O)N2CCCCCC2)cc1)c1nc2ccc(Br)cc2s1,60.4%
10,NC(N)=N/N=C/c1ccc(OCc2ccc(Cl)cc2Cl)cc1,65.5%
11,O=C(CCc1ccccc1)NNC(=O)c1ccc(Br)cc1,-96.1% (active)
12,CCn1cc(CN2CCC(C(=O)Nc3cccc(-c4cccc(Cl)c4)c3)CC2)c(C)n1,40.5%
13,COc1ccccc1OCC(=O)Nc1c2c(nn1-c1ccc(F)cc1)CS(=O)(=O)C2,-88% (active)
14,COc1ccc(S(=O)(=O)N2CCCCC2)cc1NC(=O)c1cc([N+](=O)[O-])ccc1N1CCOCC1,-42.8% (active)
15,Oc1ccc(N=Cc2sc3ccccc3c2Cl)cc1,64.8%
16,CN1CC(=O)N=C1N,3.64%
17,COc1cccc(-c2sc3ccc(OC)cc3c2-c2ccc(OCCN3CCCCC3)cc2)c1,61.8%
18,O=C(Nc1cccc(C(F)(F)F)c1)c1cnccn1,-50.6% (active)
19,C=CCn1c(N)c(C(=O)OCC(C)C)c2nc3ccccc3nc21,54.1%
20,CC(=O)N(C1=C(Cl)C(=O)c2ccccc2C1=O)c1ccc(C(=O)O)cc1,89%
21,CCCCCCCCCCOC(=O)Cn1c(COc2cccc(OC)c2)[n+](C)c2ccccc21,65.3%
22,O=[N+]([O-])c1c(NCCO)cc(Sc2nc3ccccc3s2)c2nonc12,90.7%
23,CC1CC(=S)Nc2ccccc2N1Cc1ccccc1 (configuration not stated),41.4%
24,N#CC1(C#N)C(C(=O)C23CC4CC(CC(C4)C2)C3)C12CCOCC2 (configuration not stated),-214% (active)
25,COC(=O)[C@H]1[C@H]2C[C@H]3c4[nH]c5ccccc5c4CCN3C[C@@H]2CC[C@@H]1O,13.4%

row,Structure (SMILES),"activity change, negative = activation"
1,COCCNC(=O)Nc1ccc2nc(-c3ccco3)c(-c3ccco3)nc2c1,64.8%
2,c1ccc2c(CCN3CCNC[C@H]3Cc3cccc4ccccc34)cccc2c1,67%
3,CN(CCOc1ccc(CC2SC(=O)NC2=O)cc1)c1ccccn1 (configuration not stated),-0.067%
4,COc1ccc(NC(=O)CN(Cc2ccccc2)S(C)(=O)=O)cc1OC,40.8%
5,COc1ccc(C2CC(c3ccccc3)Nc3ncnn32)cc1 (configuration not stated),-445% (active)
6,C#CCOCCOCCOCCNc1nc(N2CCN(C(=O)CCCCCCCCCCNC(=O)[C@H](CCCCN)n3cc(C)nn3)CC2)nc(N2CCN(C(=O)CCCCCCCCCCNC(=O)[C@H](CO)n3cc(CCCSC)nn3)CC2)n1,59.7%
7,O=C(CSc1nc2ccccc2c(=O)[nH]1)Nc1nc(-c2ccc(Br)cc2)cs1,-74% (active)
8,Cc1ccc(Nc2nc(CSc3nnc(-c4ccncc4)n3-c3ccccc3C)cs2)cc1,-54.9% (active)
9,C=CCC[C@H](Cc1ccc(F)cc1)C(=O)OC[C@@H](NC(=O)[C@@H](CC=C)CC(=O)N[C@H](CO)Cc1ccccc1)C(C)(C)C,40.6%
10,CCOc1c(Br)cc(/C=C2\C(=O)N(CCC#N)N=C2C)cc1OC,75.9%
11,Clc1cccc(-c2nc3nc4ccccc4nc3n2Cc2ccco2)c1,-136% (active)
12,Clc1ccccc1CSc1nnc(-c2ccco2)c(-c2ccco2)n1,49.9%
13,COc1ccc(S(=O)(=O)/N=C2\C=C(NS(=O)(=O)c3ccccc3)C(=O)c3ccccc32)cc1,79.2%
14,C/C(=N\NC(=O)CNc1cccc2ccccc12)c1ccc(Br)s1,90.2%
15,COc1ccc(C2c3ccc(O)cc3Oc3ncn(CCCO)c(=N)c32)cc1OC (configuration not stated),-43.4% (active)
16,CCCCNC(=O)C(C)N(CCN(C)C)C(=O)CCCN1C(=O)NC(c2ccc(Cl)cc2)C(C(=O)OCc2ccccc2)=C1C (configuration not stated),57.1%
17,Cc1ccc(N=C2NC(=O)/C(=C/C=C/c3ccco3)S2)cc1C,61.8%
18,Brc1ccc(/C=N/N2CCN(C3c4ccccc4-c4ccccc43)CC2)s1,-255% (active)
19,COC(=O)C(C)N(C#N)c1nc(C)nc(C)n1 (configuration not stated),-363% (active)
20,Cc1ccc(S(=O)(=O)N2CCN(C(=O)c3ccccc3-c3nc4ccccc4s3)CC2)c(C)c1,40.3%
21,CN1CCN(c2ccccc2NC(=O)COc2ccc(C3CCCCC3)cc2)CC1,43.6%
22,CCc1ccc(CNC(=O)C2CCN(c3nnc(C)c4c(C)n(-c5ccc(C)cc5)nc34)CC2)cc1,42.3%
23,CCOc1[nH]n(-c2ccc(Cl)cc2)c(=O)c1C=Nc1ccc(O)cc1,66.9%
24,C=C(C)C(=O)Nc1cccc(C2=NOC3(C2)C[C@H](C(N)=O)N(C(=O)C(c2ccccc2)c2ccccc2)C3)c1 (some centres not stated),-78.2% (active)
25,COc1cc(C(=O)NCc2nnc(SCC(=O)Nc3nc4ccc(C)cc4s3)o2)cc(OC)c1OC,-87.4% (active)

row,Structure (SMILES),"activity change, negative = activation"
1,CN(C)S(=O)(=O)c1ccc2oc(SCC(=O)Nc3ccccc3F)nc2c1,61.1%
2,CN(C)S(=O)(=O)c1ccc(C(=O)NCCN=C2NS(=O)(=O)c3ccccc32)cc1,-486% (active)
3,COC1=C(N2CCOCC2)C(=O)c2ccccc2C1=O,65.8%
4,O=C(CCCN1CCc2[nH]c3ccc(F)cc3c2C1)c1ccc(F)cc1,65%
5,CCN(CC)CCOc1ccc2c(c1)C(=NNC(=O)c1ccccn1)c1cc(OCCN(CC)CC)ccc1-2,52.5%
6,O=S(=O)(Nc1ccc(O)c2ccccc12)c1ccc(OC(F)(F)F)cc1,60.9%
7,CCOCCCNC(=O)c1c[nH]c2cc(C)ccc2c1=O,-152% (active)
8,COCCn1nnnc1C(c1cc2ccc(OC)cc2[nH]c1=O)N1CCc2ccccc2C1 (configuration not stated),56.8%
9,Cc1[nH][nH]c(=O)c1C(c1ccc(-c2ccc(Cl)cc2)o1)c1c(C)[nH][nH]c1=O,85.8%
10,CCOC(=O)N1CCC(c2cc(=O)n(-c3ccccc3)[nH]2)CC1,86.7%
11,Cc1ccc2c(c1)C1CN(C)CCC1N2S(=O)(=O)c1ccc(Oc2ccc([N+](=O)[O-])cc2)cc1 (configuration not stated),59.9%
12,COc1ccc(Cl)cc1NC(=O)CCS(=O)(=O)c1ccc(Br)cc1,-182% (active)
13,Cc1ccc(S(=O)(=O)c2c(N)n(C)c3nc4ccccc4nc23)cc1,-405% (active)
14,O=C(CN1C(=O)C2C3C=CC(C3)C2C1=O)NCCc1ccccc1Cl (configuration not stated),-99.8% (active)
15,CC(NC(=O)c1ccccc1SCC(=O)N1CCCC1)c1ccccc1 (configuration not stated),41.6%
16,O=C1NNC(c2ccccc2)=N/C1=C\c1ccc(Cl)cc1,50.6%
17,Cc1ccc(S(=O)(=O)C(C#N)c2nc3ccccc3nc2N2CCCC2)cc1C (configuration not stated),60%
18,CCN(CC(=O)NCc1cccs1)C(=O)c1cccc(S(=O)(=O)Nc2ccccc2OC)c1,60.2%
19,C[C@@H](CN1CCC[C@H]1CN1C(N)=NC[C@@H]1Cc1ccccc1)N1C[C@@H](Cc2ccccc2)N(CCCC2CCCC2)C1=N,70.9%
20,c1ccc(C[C@H]2CNCCN2CCC23CC4CC(CC(C4)C2)C3)cc1,47.5%
21,CCN1C[C@@H]2[C@@H]3C(=O)N(Cc4ccccc4)C(=O)[C@@H]3[C@](Cc3ccccc3)(C(=O)OC)N2C1=NC1CCCCC1,41.2%
22,Nc1cc(C(F)(F)F)ccc1N1CCOCC1,-185% (active)
